Bioassay records from PubChem.
A selection: hits, their analogues and other compounds. The true share with any hit is near 2.3%.
TRPC4 block: inhibitors of mouse TRPC4 channel. HEK293 TRPC4beta/mu-opioid, DAMGO-evoked Fluo4 calcium flux; hits give low values. B-score at 10 µM. 300,000 compounds, 0.39% hits. AID 2247;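 active means B-score over 3 SD under the library average, no early fluorescence shift, positive overall ratio signal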
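Signal: kinetic Fluo4 fluorescence imaging of calcium influx. Material: stable TRPC4beta/mu-opioid receptor HEK293 cells. Probe or stimulus: DAMGO in two steps, submaximal then maximal.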
TRPC6 inh: mouse TRPC6 channel inhibition; 310,000 compounds, 1.1% hits; B-score at 10 µM; AID 2553; HEK293-TRPC6, membrane potential dye, ACh-evoked depolarization; hits give low values;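 active means B-score under library mean minus 3 SD, initial fluorescence not abnormally high, positive integrated signal ratio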;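 further: B-score derived from integrated fluorescence ratio over the kinetic read; more negative B-score means stronger inhibition of depolarization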
Target sequence (Q61143 whole entry, looked up): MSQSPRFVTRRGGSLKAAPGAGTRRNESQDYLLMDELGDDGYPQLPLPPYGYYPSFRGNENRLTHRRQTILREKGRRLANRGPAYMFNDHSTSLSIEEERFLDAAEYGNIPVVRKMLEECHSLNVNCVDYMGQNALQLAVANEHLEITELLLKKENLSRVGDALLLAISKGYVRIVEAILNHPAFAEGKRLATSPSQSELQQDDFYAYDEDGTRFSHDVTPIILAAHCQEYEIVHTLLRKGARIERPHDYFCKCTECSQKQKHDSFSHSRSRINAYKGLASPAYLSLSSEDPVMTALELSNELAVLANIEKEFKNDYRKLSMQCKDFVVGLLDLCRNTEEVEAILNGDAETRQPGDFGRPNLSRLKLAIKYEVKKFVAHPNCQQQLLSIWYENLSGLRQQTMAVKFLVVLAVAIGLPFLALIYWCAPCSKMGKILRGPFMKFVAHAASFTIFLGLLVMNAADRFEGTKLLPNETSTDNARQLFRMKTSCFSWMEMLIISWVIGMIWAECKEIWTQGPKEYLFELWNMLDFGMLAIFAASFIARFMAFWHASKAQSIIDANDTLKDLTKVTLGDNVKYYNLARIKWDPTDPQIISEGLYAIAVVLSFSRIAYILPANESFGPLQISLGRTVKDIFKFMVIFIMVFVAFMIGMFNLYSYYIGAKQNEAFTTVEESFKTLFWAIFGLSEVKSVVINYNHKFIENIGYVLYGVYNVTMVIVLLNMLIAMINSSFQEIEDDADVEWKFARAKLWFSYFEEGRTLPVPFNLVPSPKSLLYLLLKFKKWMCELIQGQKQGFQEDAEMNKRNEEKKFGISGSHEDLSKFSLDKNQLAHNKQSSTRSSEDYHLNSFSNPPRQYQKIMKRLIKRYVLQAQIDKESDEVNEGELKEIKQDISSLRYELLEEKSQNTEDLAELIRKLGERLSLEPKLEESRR
TRPC6 act: activators of mouse TRPC6 channel. Q61143. HEK293-TRPC6 membrane potential dye fluorescence; hits give high values. B-score at 10 µM. 310,000 compounds, 0.13% hits. AID 2550;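 active means B-score of the integrated fluorescence ratio above library mean plus 3 SD, and starting fluorescence ratio within library mean plus 5 SD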;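 further: higher score means more depolarization so channel activation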
TRPC4 agonist: activators of mouse TRPC4 channel. Q9QUQ5. HEK293 TRPC4beta/mu-opioid, Fluo4 calcium fluorescence; hits give high values. B-score at 10 µM. 310,000 compounds, 0.49% hits. AID 2237;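 active means B-score above 5 SD of library B-scores, and initial fluorescence ratio not above library mean plus 5 SD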;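 further: positive B-score marks a calcium rise read as TRPC4 activation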
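Assay system – TRPC4beta and mu-opioid receptor HEK293 stable cells · Measured by – Fluo4 fluorescence, kinetic · Schedule – dye loading 45 min room temperature, 110 s kinetic read · Read-out – B-scored integrated calcium fluorescence ratio · Controls – buffer and maximal DAMGO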
TRPC4 potent: allosterically enhances the mouse TRPC4 cation channel; Q9QUQ5; HEK293 TRPC4beta/mu-opioid, DAMGO EC20, Fluo-4 Ca2+ flux; hits give high values; B-score at 10 µM; 310,000 compounds, 0.42% hits; AID 2227;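 active means B-score of calcium response area above 5 SD of library B-scores, with initial fluorescence ratio within 5 SD of library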
Hits are given with their value; - = inactive; ! = not confirmed by another sample.

SMILES	TRPC4 block	TRPC6 inh	TRPC6 act	TRPC4 agonist	TRPC4 potent
COCCCn1c(N)c(-c2nc3ccccc3n2C)c2nc3ccccc3nc21	-	-	-	74	-
CCOc1cccc(-c2c(C(=O)N/N=C/c3cccs3)nnn2-c2nonc2N)c1	-	-	-	-	-
CC(=Nc1ccc(C)cc1)c1sc2ccccc2c1O	-6	-	-	-	-
Cc1cccc(NC(=O)CS(=O)(=O)Cc2ccccc2)n1	-	-	-	53	-
CCOC(=O)C1(Cc2cccc(F)c2)CCN(CCCn2cccn2)CC1	-	-	-	-	-
CN(C)CCCSc1nc(-c2ccccc2)nc2c1CCC2	-	-	-	-	16
CCN1CCN(c2ncc(C(=O)Nc3cc(Cl)ccc3OC)c3ccccc23)CC1	-	-	-	-	12
OCCN(CCO)c1ncnc2c1sc1nc(N3CCOCC3)c3c(c12)CCCC3	-	-	-	-	15
CN(CC(=O)Nc1cccc(F)c1)C(=O)CCCNC(=O)c1ccc(Cl)cc1	-	-	-	-	-
CCCn1c(Nc2ccccc2C)nc2ccccc21	-5	-	-	-	-
Cc1ccc(S(=O)(=O)N(CC(=O)Nc2ccc(C(N)=O)cc2)C(=O)N2CCN(C)CC2)cc1	-	-	-	-	-
CCN(CC)CCOC(c1ccccc1)c1ccc(C)cc1 (stereo unspecified)	-	-	-	-	-
COc1ccc(S(=O)(=O)N(C)CC(=O)Nc2cccc(C(C)=O)c2)cc1Cl	-	-	-	-	-
COc1cc(C(=O)N(CCc2ccccc2)C2=CC3CCC(C2)N3C)cc(OC)c1OC (stereo unspecified)	-7	-	-	-	-
COc1ccccc1NC(=O)Nc1cnccn1	-	-	-	-	-
COc1ccc(-c2ccccc2)cc1NCc1ccc(OC)c(OC)c1	-	-	-	-	-
O=S(=O)(NC1CCN(Cc2ccccc2)CC1)c1ccc2ccccc2c1	-	-	-	-	-
Cc1cc(N2CCN(C)CC2)n2cc(-c3ccc(F)cc3)nc2n1	-	-	-	-	15
C[C@@H]1C(=O)O[C@H]2C[C@@]34[C@H]5C[C@@H](C(C)(C)C)[C@]36[C@@H](OC(=O)[C@@H]6O)O[C@@]4(C(=O)O5)[C@]21O	-	-	-	-	-
COc1ccc2c(c1OC)C(=O)OC2CC(=O)c1ccc(N(C)C)cc1 (stereo unspecified)	-	-	-	-	-
CCN(CC)C(=O)CSc1nc2c(sc(=S)n2Cc2ccco2)c(=O)n1-c1ccccc1	-	-	-	-	-
O=[N+]([O-])c1c(Nc2ccc(O)cc2)cc(Cl)c2nonc12	-	-	-	-	-
CC(C)Cc1csc(NC(=O)c2ccc(Cl)cc2)c1C(=O)O	-	-	-	48	-
CCN1CCN(c2ccc(S(=O)(=O)N3CCCCC3)cc2NC(=O)Cc2c(F)cccc2Cl)CC1	-	-	-	-	11
O=[N+]([O-])c1ncccc1OCc1ccc(Cl)c(Cl)c1	-	-	-	-	-
SMILES	TRPC4 block	TRPC6 inh	TRPC6 act	TRPC4 agonist	TRPC4 potent
CCCC1=C(C(=O)OCC)C(c2cc(Cl)cc(OC)c2OCC(=O)OCC)NC(=O)N1 (stereo unspecified)	-	-	-	-	22
CC1CCN(C(C(=O)NC2CCCCC2)c2cc3c(cc2[N+](=O)[O-])OCO3)CC1 (stereo unspecified)	-	-	-	-	11
CN(C)c1ccc(NC(=S)N2CCN(c3ncc(C(F)(F)F)cc3Cl)CC2)cc1	-	-	-	127	-
COc1ccc(CN(C2CCCCC2C)S(=O)(=O)c2ccc(S(=O)(=O)N(C)C)cc2)cc1OC (stereo unspecified)	-	-	-	-	23
CCOc1ccccc1NC(=O)CSc1nc2ccccc2c(=O)n1CC1CCCO1 (stereo unspecified)	-6	-	-	-	-
O=C(Nc1nnc(-c2ccc(F)cc2)o1)c1cccc([N+](=O)[O-])c1	-6	-	-	126	-
CN1CCN(NC(=O)CN(C)S(=O)(=O)c2cc(Cl)ccc2Cl)CC1	-	-	-	84	-
COc1ccc(CCNC(=O)C2CC=CCC2C(=O)O)cc1 (stereo unspecified)	-	-	-	-	12
